Results collected from several papers.
Compare with care: the assays were run in different laboratories.
Target: Receptor tyrosine-protein kinase erbB-2 (ERBB2, Homo sapiens, UniProt P04626)

Compound | test | conditions | remaining binding [%]
O=C(NCCCN1CCOCC1)c1ccc(Nc2ncc(Cl)c(-c3ccc(Cl)s3)n2)cc1 | binding, competition with immobilised ligand | 1 µM | 80
CN(c1nccc(-c2cnn3ncccc23)n1)C1CC1 | binding | 1 µM | 85
FC(F)(F)Oc1cccc(-c2cnc3ccc(-c4ccncc4)nn23)c1 | cell-free assay, competition with immobilised ligand | 5 µM | 57
COc1cnc(Nc2cccc(S(N)(=O)=O)c2)nc1N1CCN(c2ccccc2)C(=O)C1 | binding, competition with immobilised ligand | 1 µM | 100
Cc1cnn2ncc(-c3ccnc(N(C)C)n3)c2c1 | binding | 1 µM | 94
COc1cc(-c2cn(C3CCc4ccccc4N(CC(F)(F)F)C3=O)nn2)ccc1-n1ccc(C)n1 (stereo not drawn) | cell-free assay, competition with immobilised ligand | 1 µM | 100
C[C@@H](c1ccc(-n2cnc3c(N)ncnc32)cc1)N1CCc2nn(C)c(Cc3ccccc3)c2C1=O | binding, competition with immobilised ligand | 0.1 µM | 81
O=C(Nc1cccnn1)N1CC(C/C=C/c2cncc(Oc3ccc(C(F)(F)F)cn3)n2)C1 | cell-free assay, competition with immobilised ligand | 1 µM | 83
O=C(Nc1c[nH]nc1C(=O)NC1CCNCC1)c1cc(F)cc(F)c1 | binding, competition with immobilised ligand | 1 µM | 69
CC(=O)c1c(NS(C)(=O)=O)c2cc(-c3ccc(Cl)cc3)c(-c3ccc(Cl)cc3Cl)nc2n(C)c1=O | cell-free assay, competition with immobilised ligand | 1 µM | 100
O=C(c1ccc(Nc2ncc(Cl)c(-c3cc4ccccc4s3)n2)cc1)N1CCC(N2CCCC2)CC1 | binding, competition with immobilised ligand | 1 µM | 100
CN(CCCC(F)(F)F)c1nccc(-c2cnn3ncccc23)n1 | binding | 1 µM | 99
CS(=O)(=O)NCC[C@H](NC(=O)c1cncc2c1cnn2-c1ccc(F)cc1)c1ccnc(S(C)(=O)=O)c1 | cell-free assay, competition with immobilised ligand | 1 µM | 100
CN(C)c1ncc(F)c(-c2cnn3ncccc23)n1 | binding | 1 µM | 98
Nc1cnc(N2CCc3cc(S(=O)(=O)Nc4c(F)cc(Cl)cc4F)cc(N4CCCC4=O)c32)nc1 | cell-free assay, competition with immobilised ligand | 1 µM | 100
